ChEMBL document CHEMBL1156763, “1,8-Naphthyridines VIII. Novel 5-aminoimidazo[1,2-a] [1,8]naphthyridine-6-carboxamide and 5-amino[1,2,4]triazolo[4,3-a] [1,8]naphthyridine-6-carboxamide derivatives showing potent analgesic or anti-inflammatory activity, respectively, and completely devoid of acute gastrolesivity” (Eur J Med Chem, 2010)

Tests used:
Mus musculus [1] = assay: Analgesic activity in Swiss mouse assessed as inhibition of acetic acid-induced writhing response at 100 mg/kg, po administered 1 hr before acetic acid challenge measured for 30 mins relative to control; assay type: functional
Method in brief: (§1)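 Mice of either sex (25–35 g), fasted overnight, dosed by oral gavage with test agent suspended in 0.5% methylcellulose; controls got vehicle alone. Each hind-limb full extension counted as a writhe over 30 min after the noxious agent. % inhibition from treated vs control writhing; groups of 8–10; Student's t-test. Dosing starts at 100 mg/kg, then halved stepwise.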

Rattus norvegicus [2] = assay: Antiinflammatory activity against carrageenan-induced paw edema in Wistar rat assessed as inhibition of hind paw edema at 100 mg/kg, po administered 1 hr prior to carrageenan challenge measured after 3 hrs relative to control; assay type: functional
Method in brief: (§2)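 Wistar rats of either sex (250–300 g), fasted overnight, gavaged with compound in 0.5% methylcellulose. 1 h later, 0.1 mL 1% carrageenan injected subcutaneously into the plantar hind paw. Paw volume read by plethysmometer right after injection and 3 h later. Control edema set as 100, % inhibition from swelling difference. Groups of 8–10; Student's t-test.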

Rattus norvegicus [3] = assay: Antiinflammatory activity against carrageenan-induced paw edema in Wistar rat assessed as inhibition of hind paw edema at 50 mg/kg, po administered 1 hr prior to carrageenan challenge measured after 3 hrs relative to control; assay type: functional; method in brief: as §2
Mus musculus [4] = assay: Sedative activity in Swiss mouse assessed as inhibition of spontaneous locomotor activity at 100 mg/kg, po dose measured for every 5 mins up to 90 mins; assay type: organism-based; set-up: dose 100 mg/kg, route oral
Method in brief: (§3)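 Overnight-fasted mice given compound (0.5% methylcellulose) or vehicle by oral gavage, then housed singly in an activity cage. Locomotion auto-recorded in 5-min intervals for 90 min; pulses of the final 30 min scored. % inhibition versus controls; runs between 9.00 and 13.00; groups of 8–10; Student's t-test.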

Mus musculus [5] = assay: Analgesic activity in Swiss mouse assessed as inhibition of acetic acid-induced writhing response at 50 mg/kg, po administered 1 hr before acetic acid challenge measured for 30 mins relative to control; assay type: functional; method in brief: as §1
Rattus norvegicus [6] = assay: Acute gastrolesivity in Wistar rat assessed as appearance of gastric damage at 200 mg/kg, po after 5 hrs; assay type: toxicity, organism-based, Stomach; set-up: dose 200 mg/kg, route oral; conditions: in vivo
Method in brief: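 Wistar rats (250–300 g), either sex, fasted overnight; compound suspended in 0.5% methylcellulose, single oral gavage at 200 mg kg^-1 (1 mL 100 g^-1). Stomachs excised 5 h later, fixed in 2% formalin, opened along greater curvature, examined by stereomicroscope by blinded observer. Reported as number of animals with gastric damage over treated animals (eight per group).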

Rattus norvegicus [7] = assay: Antiinflammatory activity against carrageenan-induced paw edema in Wistar rat assessed as inhibition of hind paw edema at 12.5 mg/kg, po administered 1 hr prior to carrageenan challenge measured after 3 hrs relative to control; assay type: functional; method in brief: as §2
Mus musculus [8] = assay: Sedative activity in Swiss mouse assessed as inhibition of spontaneous locomotor activity at 50 mg/kg, po dose measured for every 5 mins up to 90 mins; assay type: organism-based; set-up: dose 50 mg/kg, route oral; method in brief: as §3
Mus musculus [9] = assay: Analgesic activity in Swiss mouse assessed as inhibition of acetic acid-induced writhing response at 25 mg/kg, po administered 1 hr before acetic acid challenge measured for 30 mins relative to control; assay type: functional; method in brief: as §1
Rattus norvegicus [10] = assay: Antiinflammatory activity against carrageenan-induced paw edema in Wistar rat assessed as inhibition of hind paw edema at 25 mg/kg, po administered 1 hr prior to carrageenan challenge measured after 3 hrs relative to control; assay type: functional; method in brief: as §2
Mus musculus [11] = assay: Analgesic activity in Swiss mouse assessed as inhibition of acetic acid-induced writhing response at 12.5 mg/kg, po administered 1 hr before acetic acid challenge measured for 30 mins relative to control; assay type: functional; method in brief: as §1
Rattus norvegicus [12] = assay: Antiinflammatory activity against carrageenan-induced paw edema in Wistar rat assessed as inhibition of hind paw edema at 6.25 mg/kg, po administered 1 hr prior to carrageenan challenge measured after 3 hrs relative to control; assay type: functional; method in brief: as §2

| Compound | inhibition in vivo at 100 mg/kg (Mus musculus [1]) | inhibition in vivo at 100 mg/kg (Rattus norvegicus [2]) | inhibition in vivo at 50 mg/kg (Rattus norvegicus [3]) | inhibition at 100 mg/kg (Mus musculus [4]) | inhibition in vivo at 50 mg/kg (Mus musculus [5]) | Activity (Rattus norvegicus [6]) | inhibition in vivo at 12.5 mg/kg (Rattus norvegicus [7]) | inhibition at 50 mg/kg (Mus musculus [8]) | inhibition in vivo at 25 mg/kg (Mus musculus [9]) | inhibition in vivo at 25 mg/kg (Rattus norvegicus [10]) | inhibition in vivo at 12.5 mg/kg (Mus musculus [11]) | inhibition in vivo at 6.25 mg/kg (Rattus norvegicus [12]) |
| --- | --- | --- | --- | --- | --- | --- | --- | --- | --- | --- | --- | --- |
| CCN(C)C(=O)c1c(NC(C)C)c2cccnc2n2c(C(C)C)nnc12 | 82% | 46% | 0% | 96% | 0% | Non-toxic |  |  |  |  |  |  |
| CCN(CC)C(=O)c1c(NC(C)C)c2cccnc2n2c(C(C)C)nnc12 | 83% | 81% | 75% |  | 54% | Non-toxic | 68% | 64% | 33% | 75% | 0% |  |
| CCCN(C)c1c(C(=O)N(CC)CC)c2nnc(C(C)C)n2c2ncccc12 | 71% | 71% | 55% | 62% | 37% | Non-toxic | 44% |  |  | 42% |  | 23% |
| CCN(CC)C(=O)c1c(N2CCN(C)CC2)c2cccnc2n2ccnc12 | 80% | 0% |  | 77% | 74% | Non-toxic |  | 41% | 56% |  | 32% |  |
| CCNc1c(C(=O)N(CC)CC)c2nccn2c2ncccc12 | 60% | 29% | 26% | 89% | 2% | Non-toxic | 0% |  |  | 25% |  |  |
| CCN1CCN(c2c(C(=O)N(CC)CC)c3nccn3c3ncccc23)CC1 | 80% | 5% |  | 67% | 30% | Non-toxic |  |  |  |  |  |  |
| CCN(CC)C(=O)c1c(NC)c2cccnc2n2c(C)cnc12 | 73% | 38% | 20% | 55% | 0% | Non-toxic |  |  |  |  |  |  |
| CCN(CC)C(=O)c1c(N2CCN(Cc3ccccc3)CC2)c2cccnc2n2c(C)cnc12 | 17% | 0% |  |  |  |  |  |  |  |  |  |  |
| CCc1nnc2c(C(=O)N(CC)CC)c(N(C)CC(C)C)c3cccnc3n12 | 92% | 39% | 42% | 60% | 26% | Non-toxic | 8% |  |  | 28% |  |  |
| CCN(CC)C(=O)c1c(NCC(C)C)c2cccnc2n2c(C(C)C)nnc12 | 100% | 70% | 66% |  | 33% | Non-toxic | 50% |  |  | 61% |  | 27% |
| C=CCNc1c(C(=O)N(CC)CC)c2nnc(C(C)C)n2c2ncccc12 | 79% | 60% | 49% | 64% | 28% | Non-toxic | 32% |  |  | 52% |  | 25% |
| CCN(CC)C(=O)c1c(N2CCN(C)CC2)c2cccnc2n2c(C)cnc12 | 85% | 0% |  | 80% | 86% | Non-toxic |  | 20% | 83% |  | 21% |  |
| CCN(CC)C(=O)c1c(NCC(C)C)c2cccnc2n2ccnc12 | 71% | 0% |  | 68% | 48% | Non-toxic |  | 28% | 48% |  | 0% |  |
| CCN(CC)C(=O)c1c(N2CCN(CCO)CC2)c2cccnc2n2ccnc12 | 41% | 0% |  | 39% | 12% | Non-toxic |  |  |  |  |  |  |
| CCN(CC)C(=O)c1c(NCC(C)C)c2cccnc2n2c(C)cnc12 | 0% | 0% |  |  |  |  |  |  |  |  |  |  |
| CC(C)CNc1c(C(=O)N2CCN(C)CC2)c2nnc(C(C)C)n2c2ncccc12 | 48% | 0% |  | 0% | 29% | Non-toxic |  |  |  |  |  |  |
| CCN1CCN(c2c(C(=O)N(CC)CC)c3ncc(C)n3c3ncccc23)CC1 | 83% | 10% |  | 63% | 48% | Non-toxic |  | 46% | 54% |  | 0% |  |
| CCN(CC)C(=O)c1c(N2CCN(Cc3ccccc3)CC2)c2cccnc2n2ccnc12 | 46% | 26% | 10% | 42% | 0% | Non-toxic |  |  |  |  |  |  |
| CCN(CC)C(=O)c1c(N2CCN(c3ccccc3OC)CC2)c2cccnc2n2ccnc12 | 63% | 16% |  | 86% | 0% | Non-toxic |  |  |  |  |  |  |
| CCOC(=O)c1cn2c(n1)c(C(=O)N(CC)CC)c(N1CCN(C)CC1)c1cccnc12 | 75% | 0% |  | 0% | 2% | Non-toxic |  |  |  |  |  |  |
| CCN(CC)C(=O)c1c(N2CCN(C)CC2)c2cccnc2n2c(N(C)C)cnc12 | 83% | 0% |  | 44% | 16% | Non-toxic |  | 30% |  |  |  |  |
